ChEMBL document CHEMBL4138103, “Discovery of efficient stimulators for adult hippocampal neurogenesis based on scaffolds in dragon's blood” (Eur J Med Chem, 2017)
Calls of active or inactive are those of the source. The rule behind the calls is not given here.

Tests used:
[1] = Cytotoxicity against human SH-SY5Y cells assessed as cell survival at 500 uM after 24 hrs by MTT assay relative to control; format: cell-based; conditions: read-out: Survival
Method in brief: (§1)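 SH-SY5Y human neuroblastoma cells seeded at 5 × 10⁴ cells/mL, incubated 24 h at 37 °C, then exposed to compounds at final concentrations of […] for 24 h. MTT added for a further 4 h at 37 °C. Absorbance read at 570 nm and reported as percent viability. Five parallel samples per condition.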

Rattus norvegicus [2] = assay: Downregulation of AKT phosphorylation in Sprague-Dawley rat adult hippocampus at 0.5 to 4 mg/kg, ip qd preincubated for 28 days followed by BrdU addition at 2 hrs interval for twice on day 29 measured at 24 hrs post BrdU pulse by immunoblot assay; format: functional, organism-based; conditions: in the assay text read “Upregulation” for “Downregulation”
Method in brief: (§2)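 Male SD rats (received at 10 weeks, acclimatized 7 days) were dosed ip once daily for 28 days. The compounds were given in soybean oil with 10% ethanol, and the vehicle group received 10% ethanol in oil. BrdU was given 100 mg/kg twice, 2 h apart, on day 29. Hippocampal tissue was taken 24 h or 28 days later. Lysates were made in RIPA with protease inhibitors and run on 12% SDS-PAGE. Akt, pAkt, ERK1/2 and pERK1/2 were immunoblotted and read by densitometry against GAPDH, normalized to vehicle = 1.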

[3] = Cytotoxicity against human SH-SY5Y cells assessed as cell survival at 1000 uM after 24 hrs by MTT assay relative to control; format: cell-based; conditions: read-out: Survival; method in brief: as §1
Rattus norvegicus [4] = assay: Effect on ERK expression in Sprague-Dawley rat adult hippocampus at 0.5 to 4 mg/kg, ip qd preincubated for 28 days followed by BrdU addition at 2 hrs interval for twice on day 29 measured at 24 hrs post BrdU pulse by immunoblot assay; format: functional, organism-based; method in brief: as §2
Rattus norvegicus [5] = assay: Effect on ERK expression in Sprague-Dawley rat adult hippocampus at 0.05 to 0.5 mg/kg, ip qd preincubated for 28 days followed by BrdU addition at 2 hrs interval for twice on day 29 measured at 28 days post BrdU pulse by immunoblot assay; format: functional, organism-based; method in brief: as §2
Rattus norvegicus [6] = assay: Effect on AKT expression in Sprague-Dawley rat adult hippocampus at 0.05 to 0.5 mg/kg, ip qd preincubated for 28 days followed by BrdU addition at 2 hrs interval for twice on day 29 measured at 28 days post BrdU pulse by immunoblot assay; format: functional, organism-based; method in brief: as §2
Rattus norvegicus [7] = assay: In vivo neurogenic activity in Sprague-Dawley rat neural progenitor cells at 4 mg/kg, ip qd pretreated for 28 days followed by BrdU addition at 2 hrs interval for twice on day 29 measured after 24 hrs by BrdU incorporation assay relative to control; format: functional
Method in brief: (§3)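 Male SD rats aged 10 weeks, acclimatized 7 days (11 weeks old at start), dosed ip once daily for 28 days with compound in soybean oil containing 10% ethanol; vehicle group received 10% ethanol in oil. On day 29, BrdU in saline given twice at 100 mg/kg, 2 h apart. Rats sacrificed 24 h after the last BrdU. BrdU+ cells in SGZ-GCL counted by DAB immunostaining of 30 µm cryosections; n = 8; mean ± SEM.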

[8] = Cytotoxicity against human SH-SY5Y cells assessed as cell survival at 100 uM after 24 hrs by MTT assay relative to control; format: cell-based; conditions: read-out: Survival; method in brief: as §1
Rattus norvegicus [9] = assay: Downregulation of ERK phosphorylation in Sprague-Dawley rat adult hippocampus at 0.05 to 0.5 mg/kg, ip qd preincubated for 28 days followed by BrdU addition at 2 hrs interval for twice on day 29 measured at 28 days post BrdU pulse by immunoblot assay; format: functional, organism-based; method in brief: as §2
Rattus norvegicus [10] = assay: Downregulation of AKT phosphorylation in Sprague-Dawley rat adult hippocampus at 0.05 to 0.5 mg/kg, ip qd preincubated for 28 days followed by BrdU addition at 2 hrs interval for twice on day 29 measured at 28 days post BrdU pulse by immunoblot assay; format: functional, organism-based; method in brief: as §2
Rattus norvegicus [11] = assay: In vivo neurogenic activity in Sprague-Dawley rat neural progenitor cells at 0.5 to 4 mg/kg, ip qd pretreated for 28 days followed by BrdU addition at 2 hrs interval for twice on day 29 measured after 24 hrs by BrdU incorporation assay; format: functional, organism-based
Method in brief: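 Eleven-week-old SD male rats were dosed ip daily for 28 days in soybean oil with 10% ethanol, against a vehicle control. On day 29 BrdU 100 mg/kg was given twice, 2 h apart, and rats were sacrificed 24 h later. Sections were treated with HCl denaturation, BrdU antibody at 1:500 at 4 °C overnight and DAB detection. BrdU+ cells in the SGZ-GCL were counted, mean ± SEM, n = 8.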

Rattus norvegicus [12] = assay: In vivo neurogenic activity in Sprague-Dawley rat adult hippocampal at 0.05 mg/kg, ip qd preincubated for 28 days followed by BrdU addition at 2 hrs interval for twice at day 29 measured at 28 days post last dose by NeuN/BrdU double staining based immunohistochemistry assay relative to control; format: functional
Method in brief: (§4)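 SD male rats, 11 weeks old, were given compound ip daily for 28 days in 10% ethanol/soybean oil. On day 29 they received BrdU 100 mg/kg ip twice, 2 h apart, and were perfused 28 days after the last BrdU. Fixed 30 µm cryosections were co-stained for BrdU and NeuN by fluorescence. BrdU+ cells and the BrdU+NeuN+/BrdU+ fraction were counted against vehicle, mean ± SEM, n = 8.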

Rattus norvegicus [13] = assay: Effect on AKT expression in Sprague-Dawley rat adult hippocampus at 0.5 to 4 mg/kg, ip qd preincubated for 28 days followed by BrdU addition at 2 hrs interval for twice on day 29 measured at 24 hrs post BrdU pulse by immunoblot assay; format: functional, organism-based; method in brief: as §2
Rattus norvegicus [14] = assay: Downregulation of ERK phosphorylation in Sprague-Dawley rat adult hippocampus at 0.5 to 4 mg/kg, ip qd preincubated for 28 days followed by BrdU addition at 2 hrs interval for twice on day 29 measured at 24 hrs post BrdU pulse by immunoblot assay; format: functional, organism-based; conditions: in the assay text read “Upregulation” for “Downregulation”; method in brief: as §2
Rattus norvegicus [15] = assay: In vivo neurogenic activity in Sprague-Dawley rat adult hippocampal at 0.5 mg/kg, ip qd preincubated for 28 days followed by BrdU addition at 2 hrs interval for twice at day 29 measured at 28 days post last dose by NeuN/BrdU double staining based immunohistochemistry assay relative to control; format: functional; method in brief: as §4
Rattus norvegicus [16] = assay: (§5) In vivo neurogenic activity in Sprague-Dawley rat neural progenitor cells assessed as differentiation of new born NPCs to mature functional neurons at 2 mg/kg, ip qd preincubated for 28 days followed by BrdU addition at 2 hrs interval for twice on day 29 measured at 28 days post BrdU pulse by NeuN/BrdU double staining based assay relative to control; method in brief: as §4
Rattus norvegicus [17] = assay: Downregulation of AKT phosphorylation in Sprague-Dawley rat adult hippocampus at 2.2 to 4 mg/kg, ip qd preincubated for 28 days followed by BrdU addition at 2 hrs interval for twice on day 29 measured at 24 hrs post BrdU pulse by immunoblot assay; format: functional, organism-based; conditions: in the assay text read “Upregulation” for “Downregulation”; method in brief: as §2
Rattus norvegicus [18] = assay: Downregulation of ERK phosphorylation in Sprague-Dawley rat adult hippocampus at 2 to 20 mg/kg, ip qd preincubated for 28 days followed by BrdU addition at 2 hrs interval for twice on day 29 measured at 28 days post BrdU pulse by immunoblot assay; format: functional, organism-based; method in brief: as §2
Rattus norvegicus [19] = assay: In vivo neurogenic activity in Sprague-Dawley rat neural progenitor cells at 2.2 mg/kg, ip qd pretreated for 28 days followed by BrdU addition at 2 hrs interval for twice on day 29 measured after 24 hrs by BrdU incorporation assay; format: functional, organism-based; method in brief: as §3
Rattus norvegicus [20] = assay: Downregulation of AKT phosphorylation in Sprague-Dawley rat adult hippocampus at 2 to 20 mg/kg, ip qd preincubated for 28 days followed by BrdU addition at 2 hrs interval for twice on day 29 measured at 28 days post BrdU pulse by immunoblot assay; format: functional, organism-based; method in brief: as §2
Rattus norvegicus [21] = assay: as §5, with “neurons at 20 mg/kg, ip” for “neurons at 2 mg/kg, ip”; method in brief: as §4
Rattus norvegicus [22] = assay: Effect on ERK expression in Sprague-Dawley rat adult hippocampus at 2.2 to 4 mg/kg, ip qd preincubated for 28 days followed by BrdU addition at 2 hrs interval for twice on day 29 measured at 24 hrs post BrdU pulse by immunoblot assay; format: functional, organism-based; method in brief: as §2
Rattus norvegicus [23] = assay: Downregulation of ERK phosphorylation in Sprague-Dawley rat adult hippocampus at 2.2 to 4 mg/kg, ip qd preincubated for 28 days followed by BrdU addition at 2 hrs interval for twice on day 29 measured at 24 hrs post BrdU pulse by immunoblot assay; format: functional, organism-based; conditions: in the assay text read “Upregulation” for “Downregulation”; method in brief: as §2
Rattus norvegicus [24] = assay: Effect on AKT expression in Sprague-Dawley rat adult hippocampus at 2.2 to 4 mg/kg, ip qd preincubated for 28 days followed by BrdU addition at 2 hrs interval for twice on day 29 measured at 24 hrs post BrdU pulse by immunoblot assay; format: functional, organism-based; method in brief: as §2
Rattus norvegicus [25] = assay: as §5, with “neurons at 4 mg/kg, ip” for “neurons at 2 mg/kg, ip”; method in brief: as §4
Rattus norvegicus [26] = assay: In vivo neurogenic activity in Sprague-Dawley rat neural progenitor cells at 2 mg/kg, ip qd preincubated for 28 days followed by BrdU addition at 2 hrs interval for twice on day 29 measured at 28 days post BrdU pulse by BrdU double staining based assay relative to control; format: functional; method in brief: as §4
Rattus norvegicus [27] = assay: Effect on AKT expression in Sprague-Dawley rat adult hippocampus at 2 to 20 mg/kg, ip qd preincubated for 28 days followed by BrdU addition at 2 hrs interval for twice on day 29 measured at 28 days post BrdU pulse by immunoblot assay; format: functional, organism-based; method in brief: as §2
Rattus norvegicus [28] = assay: Effect on ERK expression in Sprague-Dawley rat adult hippocampus at 2 to 20 mg/kg, ip qd preincubated for 28 days followed by BrdU addition at 2 hrs interval for twice on day 29 measured at 28 days post BrdU pulse by immunoblot assay; format: functional, organism-based; method in brief: as §2
[29] = Drug uptake in mouse brain at 20 mg/kg, po via gavage by HPLC-MS/MS analysis; format: ADME, organism-based; conditions: in vivo, read-out: Drug uptake

With `O=C(Nc1ccc(/C=C/c2ccc3c(c2)OCO3)cc1)c1ccccc1` the viability at 24 h, 500 µM [1] was 99.3%, the Activity (Rattus norvegicus [2]) was “Active” and the viability at 24 h, 1000 µM [3] was 85%. For the same compound, the Activity (Rattus norvegicus [4]) was “Active”, the Activity (Rattus norvegicus [5]) was “Active” and the Activity (Rattus norvegicus [6]) was “Active”. For the same compound, the “fold change (FC)” value (Rattus norvegicus [7]) was 2.2 - 3.5, the viability at 24 h, 100 µM [8] was 98.6% and the Activity (Rattus norvegicus [9]) was “Active”. The Activity (Rattus norvegicus [10]) was “Active”, the Activity (Rattus norvegicus [11]) was “Active” and the “fold change (FC)” value (Rattus norvegicus [12]) was 1.6. The Activity (Rattus norvegicus [13]) was “Active”, the Activity (Rattus norvegicus [14]) was “Active” and the “fold change (FC)” value (Rattus norvegicus [15]) was 3.2.
For `CS(=O)(=O)Nc1ccc(/C=C/c2ccc3c(c2)OCO3)cc1`, the viability at 24 h, 500 µM [1] was 68.9%, the viability at 24 h, 1000 µM [3] was 62.3% and the “fold change (FC)” value (Rattus norvegicus [7]) was 2.2 - 3.5. For the same compound, the viability at 24 h, 100 µM [8] was 72.5% and the Activity (Rattus norvegicus [11]) was “Active”.
With `CC(=O)Nc1ccc(/C=C/c2ccc3c(c2)OCO3)cc1` the viability at 24 h, 500 µM [1] was 91.9%, the “fold change (FC)” value (Rattus norvegicus [16]) was 4.6 and the viability at 24 h, 1000 µM [3] was 80.4%. For the same compound, the Activity (Rattus norvegicus [17]) was “Active”, the Activity (Rattus norvegicus [18]) was “Active” and the Activity (Rattus norvegicus [19]) was “Active”. The Activity (Rattus norvegicus [20]) was “Active”, the “fold change (FC)” value (Rattus norvegicus [21]) was 2.3 and the Activity (Rattus norvegicus [22]) was “Active”. For the same compound, the Activity (Rattus norvegicus [23]) was “Active”, the Activity (Rattus norvegicus [24]) was “Active” and the “fold change (FC)” value (Rattus norvegicus [25]) was 3.1. For the same compound, the Activity (Rattus norvegicus [7]) was “Active”, the viability at 24 h, 100 µM [8] was 97% and the “fold change (FC)” value (Rattus norvegicus [26]) was 4.2. The Activity (Rattus norvegicus [27]) was “Active” and the Activity (Rattus norvegicus [28]) was “Active”.
In the case of `CC(=O)Nc1ccc(CCc2ccc3c(c2)OCO3)cc1`, the viability at 24 h, 500 µM [1] is reported as 79.4%, the viability at 24 h, 1000 µM [3] is reported as 68.8% and the Activity (Rattus norvegicus [19]) is reported as “inactive”. The viability at 24 h, 100 µM [8] was 90.3%.
In the case of `COc1ccc(C#Cc2ccc3c(c2)OCO3)cc1`, the viability at 24 h, 500 µM [1] is reported as 69.1%, the viability at 24 h, 1000 µM [3] is reported as 63.8% and the Activity (Rattus norvegicus [19]) is reported as “inactive”. The viability at 24 h, 100 µM [8] was 75.9%.
In the case of `COc1cccc(NCC(F)Cn2c3ccc(Br)cc3c3cc(Br)ccc32)c1` (stereo not given), the concentration [29] is reported as 900 nM.
With `CC(=O)Oc1ccc(/C=C/c2ccc3c(c2)OCO3)cc1` the viability at 24 h, 500 µM [1] was 21.3%, the viability at 24 h, 1000 µM [3] was 17.8% and the Activity (Rattus norvegicus [19]) was “inactive”. The viability at 24 h, 100 µM [8] was 84.5%.
